Data: paper PMC3076536 (Journal of the American Chemical Society, 2011)

Key:
DAPK1 = DAPK1 (Homo sapiens, UniProt P53355); assay: Radioactive [γ-33P]ATP kinase activity assay, DAPK1; format: biochemical; settings: read-out: IC50 DAPK1; 100 μM ATP
Summary of the method: (§1)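 Commercial human kinase and substrate were used, except the PAK1 kinase domain (residues 249–545), which was expressed and purified in-house. Serial inhibitor concentrations were preincubated 15 min with kinase and substrate in 20 mM MOPS pH 7.0, 30 mM MgCl₂, 0.8 μg/μL BSA and 5% DMSO. The reaction was started with ATP (final 100 μM) plus [γ-³³P]ATP. Reactions were spotted on P81 paper, washed and scintillation-counted. IC50 was the concentration giving background-corrected CPM at 50% of control.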

[1] = molecular target: PAK1 kinase domain (residues 249 to 545) (Homo sapiens, UniProt Q13153); assay: Radioactive [γ-33P]ATP kinase activity assay, PAK1; format: biochemical; settings: read-out: IC50 PAK1; 100 μM ATP
Sequence of PAK1 kinase domain (residues 249 to 545) (Q13153 249-545): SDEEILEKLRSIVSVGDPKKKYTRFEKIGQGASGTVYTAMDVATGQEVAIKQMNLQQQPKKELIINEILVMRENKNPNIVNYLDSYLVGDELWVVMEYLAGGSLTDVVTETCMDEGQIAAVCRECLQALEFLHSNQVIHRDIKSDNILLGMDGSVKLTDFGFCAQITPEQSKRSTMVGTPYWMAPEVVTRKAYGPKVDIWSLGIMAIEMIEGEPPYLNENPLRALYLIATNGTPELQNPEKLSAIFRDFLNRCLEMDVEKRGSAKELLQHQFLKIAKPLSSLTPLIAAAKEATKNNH
Summary of the method: as §1

[2] = test system: panels of human wild type protein kinases; assay: Millipore KinaseProfiler selectivity profile over whole panel; format: biochemical; settings: compound 10 nM, 10 μM ATP, panel of 102 kinases
Summary of the method: (§2)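 Single-concentration screen on a commercial panel of human wild-type kinases. Test compound was at 10 nM with 10 μM ATP. Only kinases whose assay concentration was at or below the inhibitor concentration were included, giving 102 kinases. Percentage kinase activity was measured in duplicate and averaged.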

CLK2 = CLK2 (Homo sapiens, UniProt P49760); assay: Millipore KinaseProfiler single-concentration screen, CLK2; format: biochemical; settings: compound 10 nM, 10 μM ATP
Sequence of CLK2 (P49760 whole entry): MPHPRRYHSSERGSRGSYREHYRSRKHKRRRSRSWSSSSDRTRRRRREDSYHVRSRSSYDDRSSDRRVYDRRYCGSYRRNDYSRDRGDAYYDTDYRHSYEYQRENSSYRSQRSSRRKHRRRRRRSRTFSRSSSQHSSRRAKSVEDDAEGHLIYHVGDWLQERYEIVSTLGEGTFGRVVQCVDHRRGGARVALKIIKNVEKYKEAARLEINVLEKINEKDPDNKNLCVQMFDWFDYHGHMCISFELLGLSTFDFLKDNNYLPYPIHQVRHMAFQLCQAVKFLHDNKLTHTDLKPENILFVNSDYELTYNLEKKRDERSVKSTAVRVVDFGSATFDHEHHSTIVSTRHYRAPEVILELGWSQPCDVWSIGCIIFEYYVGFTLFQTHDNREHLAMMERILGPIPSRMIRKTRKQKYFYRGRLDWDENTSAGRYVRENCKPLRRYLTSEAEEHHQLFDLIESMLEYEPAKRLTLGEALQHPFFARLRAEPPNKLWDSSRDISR
Summary of the method: as §2

MLCK = assay: Radioactive [γ-33P]ATP kinase activity assay, MLCK; format: biochemical, human; settings: read-out: IC50 MLCK; 100 μM ATP
Summary of the method: as §1

GSK3β [3] = molecular target: T1, GSK3β (Homo sapiens, UniProt P49841); assay: Radioactive [γ-33P]ATP kinase activity assay, GSK3β; format: biochemical; settings: read-out: IC50 GSK3β; 100 μM ATP
T1 sequence (P49841 whole entry): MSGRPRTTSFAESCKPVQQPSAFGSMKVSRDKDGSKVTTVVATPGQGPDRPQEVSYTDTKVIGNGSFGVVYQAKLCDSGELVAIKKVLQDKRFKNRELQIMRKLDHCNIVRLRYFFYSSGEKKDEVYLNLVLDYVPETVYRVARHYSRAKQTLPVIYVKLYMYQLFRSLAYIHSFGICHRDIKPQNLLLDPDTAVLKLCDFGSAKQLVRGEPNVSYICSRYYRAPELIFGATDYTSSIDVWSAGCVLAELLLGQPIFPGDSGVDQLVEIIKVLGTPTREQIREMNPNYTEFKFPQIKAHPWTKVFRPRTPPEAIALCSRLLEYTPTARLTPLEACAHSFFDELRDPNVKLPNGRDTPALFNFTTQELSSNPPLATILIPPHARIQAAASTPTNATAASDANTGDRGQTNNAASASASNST
Summary of the method: as §1

GSK3α [4] = molecular target: T2, GSK3α (Homo sapiens, UniProt P49840); assay: Radioactive [γ-33P]ATP kinase activity assay, GSK3α; format: biochemical
T2 sequence (P49840 whole entry): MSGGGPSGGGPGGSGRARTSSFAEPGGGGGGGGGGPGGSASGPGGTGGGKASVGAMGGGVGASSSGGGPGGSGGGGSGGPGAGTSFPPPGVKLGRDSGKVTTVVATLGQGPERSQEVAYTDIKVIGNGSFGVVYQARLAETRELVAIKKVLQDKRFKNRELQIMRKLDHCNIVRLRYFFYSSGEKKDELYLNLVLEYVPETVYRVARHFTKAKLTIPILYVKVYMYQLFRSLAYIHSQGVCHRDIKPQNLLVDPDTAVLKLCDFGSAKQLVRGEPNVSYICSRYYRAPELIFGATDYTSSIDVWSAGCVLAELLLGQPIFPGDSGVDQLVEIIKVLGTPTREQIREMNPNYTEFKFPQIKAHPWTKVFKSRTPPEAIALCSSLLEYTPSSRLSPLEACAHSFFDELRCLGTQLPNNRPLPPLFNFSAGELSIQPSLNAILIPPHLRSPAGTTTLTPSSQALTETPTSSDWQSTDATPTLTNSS
Summary of the method: as §1

PIM1 [5] = molecular target: T3, PIM1 (Homo sapiens, UniProt P11309); assay: Radioactive [γ-33P]ATP kinase activity assay, PIM1; format: biochemical; settings: read-out: IC50 PIM1; 100 μM ATP
T3 sequence (P11309 whole entry): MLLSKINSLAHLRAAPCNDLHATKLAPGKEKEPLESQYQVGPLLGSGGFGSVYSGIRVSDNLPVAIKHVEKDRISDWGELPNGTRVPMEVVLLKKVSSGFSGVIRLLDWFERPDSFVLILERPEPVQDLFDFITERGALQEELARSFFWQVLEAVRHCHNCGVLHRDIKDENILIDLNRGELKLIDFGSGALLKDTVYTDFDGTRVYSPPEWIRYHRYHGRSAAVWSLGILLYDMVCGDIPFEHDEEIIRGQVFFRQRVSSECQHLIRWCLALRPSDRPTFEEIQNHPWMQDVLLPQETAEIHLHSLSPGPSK
Summary of the method: as §1

GSK3β [6] = molecular target: T1, GSK3β; assay: Millipore KinaseProfiler single-concentration screen, GSK3β; format: biochemical; settings: compound 10 nM, 10 μM ATP
Summary of the method: as §2

PIM1 [7] = molecular target: T3, PIM1; assay: Millipore KinaseProfiler single-concentration screen, PIM1; format: biochemical; settings: compound 10 nM, 10 μM ATP
Summary of the method: as §2

FLT4 = FLT4 (Homo sapiens, UniProt P35916); assay: Radioactive [γ-33P]ATP kinase activity assay, FLT4; format: biochemical; settings: read-out: IC50 FLT4; 100 μM ATP
Sequence of FLT4 (P35916 25-1363): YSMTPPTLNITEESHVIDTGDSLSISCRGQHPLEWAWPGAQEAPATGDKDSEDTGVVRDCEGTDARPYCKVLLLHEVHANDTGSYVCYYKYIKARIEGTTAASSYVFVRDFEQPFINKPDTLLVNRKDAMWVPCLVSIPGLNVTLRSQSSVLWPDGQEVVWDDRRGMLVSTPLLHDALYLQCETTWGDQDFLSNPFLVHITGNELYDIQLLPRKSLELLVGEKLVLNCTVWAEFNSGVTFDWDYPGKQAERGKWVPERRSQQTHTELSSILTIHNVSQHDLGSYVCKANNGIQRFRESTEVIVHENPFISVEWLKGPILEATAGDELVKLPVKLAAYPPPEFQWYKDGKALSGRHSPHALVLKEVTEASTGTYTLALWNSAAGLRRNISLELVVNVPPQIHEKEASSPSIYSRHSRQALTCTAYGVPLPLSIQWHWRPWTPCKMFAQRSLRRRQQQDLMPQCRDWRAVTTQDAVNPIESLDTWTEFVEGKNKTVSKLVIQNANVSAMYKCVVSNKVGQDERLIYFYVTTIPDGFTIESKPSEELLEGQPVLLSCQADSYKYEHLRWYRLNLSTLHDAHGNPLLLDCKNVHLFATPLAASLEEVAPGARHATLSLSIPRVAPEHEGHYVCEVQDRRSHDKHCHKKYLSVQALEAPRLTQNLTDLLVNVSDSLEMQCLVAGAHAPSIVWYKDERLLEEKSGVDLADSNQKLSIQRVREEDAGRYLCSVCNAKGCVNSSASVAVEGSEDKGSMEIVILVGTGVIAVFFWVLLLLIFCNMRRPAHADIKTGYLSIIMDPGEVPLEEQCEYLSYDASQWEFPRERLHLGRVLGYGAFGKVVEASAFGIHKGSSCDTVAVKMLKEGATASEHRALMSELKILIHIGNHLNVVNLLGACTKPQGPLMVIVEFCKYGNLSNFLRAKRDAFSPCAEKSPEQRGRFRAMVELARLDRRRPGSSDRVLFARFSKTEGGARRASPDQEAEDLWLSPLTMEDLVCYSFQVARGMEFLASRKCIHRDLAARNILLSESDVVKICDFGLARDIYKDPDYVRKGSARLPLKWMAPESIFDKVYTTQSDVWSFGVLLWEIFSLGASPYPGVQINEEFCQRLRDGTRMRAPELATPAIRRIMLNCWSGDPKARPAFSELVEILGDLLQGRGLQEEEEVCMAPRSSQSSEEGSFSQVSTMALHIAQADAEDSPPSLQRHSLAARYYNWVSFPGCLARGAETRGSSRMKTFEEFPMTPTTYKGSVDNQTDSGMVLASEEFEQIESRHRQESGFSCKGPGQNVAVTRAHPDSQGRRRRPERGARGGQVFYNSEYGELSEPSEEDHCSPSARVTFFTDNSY
Summary of the method: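 Radiometric assay with commercial human FLT4 and substrate. Serial inhibitor concentrations were preincubated 45 min with kinase and substrate in 20 mM MOPS pH 7.0, 30 mM MgCl₂, 0.8 μg/μL BSA and 5% DMSO. The reaction was started with ATP (final 100 μM) containing [γ-³³P]ATP. Reactions were stopped on P81 paper, washed and scintillation-counted. IC50 was the concentration giving 50% of control CPM after background correction.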

GSK3α [8] = molecular target: T2, GSK3α; assay: Millipore KinaseProfiler single-concentration screen, GSK3α; format: biochemical; settings: compound 10 nM, 10 μM ATP
Summary of the method: as §2

Sequence of DAPK1 (P53355 whole entry, the tested form may be a part): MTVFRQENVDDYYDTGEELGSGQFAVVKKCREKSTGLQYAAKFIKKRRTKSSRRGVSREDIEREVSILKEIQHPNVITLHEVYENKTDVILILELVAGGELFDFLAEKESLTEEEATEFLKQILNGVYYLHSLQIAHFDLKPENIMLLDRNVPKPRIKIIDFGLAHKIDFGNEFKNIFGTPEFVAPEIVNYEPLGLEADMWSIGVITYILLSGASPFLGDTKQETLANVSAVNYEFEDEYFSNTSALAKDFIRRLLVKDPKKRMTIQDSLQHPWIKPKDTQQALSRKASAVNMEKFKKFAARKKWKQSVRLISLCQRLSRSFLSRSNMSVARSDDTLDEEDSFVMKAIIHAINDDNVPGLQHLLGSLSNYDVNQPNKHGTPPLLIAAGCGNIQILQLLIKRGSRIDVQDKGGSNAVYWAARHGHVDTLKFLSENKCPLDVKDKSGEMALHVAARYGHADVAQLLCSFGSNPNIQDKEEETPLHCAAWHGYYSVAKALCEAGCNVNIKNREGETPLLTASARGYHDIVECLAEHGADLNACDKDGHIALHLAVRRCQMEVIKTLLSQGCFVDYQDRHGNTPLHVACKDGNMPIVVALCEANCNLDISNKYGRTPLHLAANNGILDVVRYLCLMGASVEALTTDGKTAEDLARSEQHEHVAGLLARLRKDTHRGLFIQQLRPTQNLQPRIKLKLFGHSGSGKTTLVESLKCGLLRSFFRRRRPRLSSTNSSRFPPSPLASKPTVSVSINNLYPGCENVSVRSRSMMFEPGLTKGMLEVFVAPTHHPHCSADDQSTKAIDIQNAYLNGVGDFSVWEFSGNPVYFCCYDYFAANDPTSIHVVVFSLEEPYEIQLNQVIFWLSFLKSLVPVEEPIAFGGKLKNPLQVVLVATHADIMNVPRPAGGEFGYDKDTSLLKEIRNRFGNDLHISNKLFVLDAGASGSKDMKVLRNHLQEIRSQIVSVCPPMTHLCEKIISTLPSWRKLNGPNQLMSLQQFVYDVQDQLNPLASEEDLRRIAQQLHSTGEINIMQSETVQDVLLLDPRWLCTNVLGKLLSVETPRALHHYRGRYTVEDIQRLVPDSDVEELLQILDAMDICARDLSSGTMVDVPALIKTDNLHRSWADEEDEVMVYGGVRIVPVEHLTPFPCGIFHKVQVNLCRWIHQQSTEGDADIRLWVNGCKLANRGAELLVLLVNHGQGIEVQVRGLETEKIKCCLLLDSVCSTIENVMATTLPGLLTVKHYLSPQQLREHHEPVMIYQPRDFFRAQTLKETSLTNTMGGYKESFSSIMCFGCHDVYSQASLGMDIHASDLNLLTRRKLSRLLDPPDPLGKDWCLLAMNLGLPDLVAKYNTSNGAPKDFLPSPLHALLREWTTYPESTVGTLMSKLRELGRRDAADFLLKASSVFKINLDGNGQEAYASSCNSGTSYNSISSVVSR

IC50 (DAPK1): 22800 nM
IC50 [1]: > 100000 nM
residual activity CLK2 (CLK2): 33%
IC50 (MLCK): 22 nM
IC50 (GSK3β [3]): 6 nM
IC50 value ratio of GSK3α/PAK1 (GSK3α [4]; 100 μM ATP): < 0.000009
selectivity for the α- over β-isoform of GSK3 (GSK3α [4]; IC50 ratio, 100 μM ATP): ca. 7 fold
lower IC50 value compared to respective pyridocarbazole ligand, GSK3α (GSK3α [4]; metal complex vs free ligand): 8890 fold
IC50 (GSK3α [4]; read-out: IC50 GSK3α, 100 μM ATP): 0.9 nM
IC50 (PIM1 [5]): 14 nM
residual activity GSK3β (GSK3β [6]): 58%
residual activity PIM1 (PIM1 [7]): 13%
IC50 (FLT4): 1180 nM
residual activity GSK3α (GSK3α [8]): 6%
SMILES: Nc1cnc2c(c1)c1c(c3c4ccccc4[n-]c23)C(=O)NC1=O.[C-]#[O+].[Cl][Ru+3].[NH-]Cc1ccccn1 [Λ-OS1]
number of kinases out of 102 with activity higher than 75% [2]: 98
